The text below walks through data of ChEMBL document CHEMBL2021835 (J Med Chem, 2012).

Each structure is given as a SMILES string. Calls of active or inactive are those of the source. No cut-off for these calls is given here.

In assay [1] the target is T1, Signal transducer and activator of transcription 5A (Homo sapiens) (UniProt P42229).
T1 sequence (whole entry): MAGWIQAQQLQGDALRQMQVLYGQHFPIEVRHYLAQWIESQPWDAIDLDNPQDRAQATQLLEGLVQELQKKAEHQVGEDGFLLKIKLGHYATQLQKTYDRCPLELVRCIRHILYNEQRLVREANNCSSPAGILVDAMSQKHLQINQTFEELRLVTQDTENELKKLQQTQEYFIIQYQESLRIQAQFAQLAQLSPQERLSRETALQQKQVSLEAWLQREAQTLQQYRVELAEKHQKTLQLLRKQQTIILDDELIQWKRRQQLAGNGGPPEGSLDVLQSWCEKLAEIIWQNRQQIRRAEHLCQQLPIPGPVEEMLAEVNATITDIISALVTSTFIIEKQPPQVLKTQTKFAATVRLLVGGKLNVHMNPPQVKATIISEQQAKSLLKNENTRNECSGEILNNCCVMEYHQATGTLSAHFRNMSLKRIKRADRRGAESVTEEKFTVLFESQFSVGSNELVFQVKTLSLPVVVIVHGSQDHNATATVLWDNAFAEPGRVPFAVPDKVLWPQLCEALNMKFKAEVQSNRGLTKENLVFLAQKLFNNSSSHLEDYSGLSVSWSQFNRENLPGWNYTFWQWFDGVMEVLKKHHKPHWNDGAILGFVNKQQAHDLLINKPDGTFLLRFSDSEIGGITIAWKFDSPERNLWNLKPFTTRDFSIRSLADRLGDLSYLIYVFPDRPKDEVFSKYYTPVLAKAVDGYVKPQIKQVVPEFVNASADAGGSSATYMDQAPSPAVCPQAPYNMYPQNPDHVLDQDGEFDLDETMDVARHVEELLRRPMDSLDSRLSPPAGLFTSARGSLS
In words: Inhibition of STAT5 binding to C-MYC promoter region human K562 cells at 40 uM after 6 hrs by chromatin immunoprecipitation assay. The class given is cell-based. Summed up: (§1)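 K562 cells were treated at 40 μM for 6 h, cross-linked with 1% formaldehyde and lysed. Chromatin was sonicated to 300–500 bp, keeping 1/20 as input. It was immunoprecipitated overnight at 4 °C with anti-phospho-STAT5 (Tyr694) at 1:50 or control rabbit IgG, pulled down on Protein G agarose, and promoter regions were detected by PCR.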

For assay [2], the target named is T2, Bcr/Abl fusion protein (Homo sapiens) (UniProt P00519+P11274). Description: Inhibition of BCR-ABL-mediated STAT3 phosphorylation in human K562 cells at 40 uM after 6 hrs by phospho-flow cytometry. The class given is cell-based. The gist of the method:
(§2)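 K562 cells were treated at 40 μM for 6 h, or left untreated, then fixed. Cells were stained with unlabeled rabbit monoclonal antibodies to pSTAT3, pSTAT5 or pAKT1, detected with Cy5-anti-rabbit IgG, and read by flow cytometry.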

The target of assay [3] is T1, Signal transducer and activator of transcription 5A (Homo sapiens). In words: Inhibition of STAT5-mediated C-MYC expression in human K562 cells at 40 uM after 6 hrs by RT-PCR analysis. The assay is classed as cell-based. Summed up:
(§3)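 K562 cells were treated at 40 μM for 6 h. Transcript levels of the STAT5 target genes were measured by RT-PCR.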

Assay [4] has the same target. Description: Inhibition of STAT5 binding to cyclin D1 promoter region human K562 cells at 40 uM after 6 hrs by chromatin immunoprecipitation assay. The assay is classed as cell-based. Summed up: as §1
For assay [5], the system named is K562. In words: Cytotoxicity against human K562 cells expressing STAT5 after 48 hrs by alamar blue fluorescent staining. The assay is classed as functional, cell-based. The settings on record: K562, 48 h. The gist of the method: (§4)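 Cells seeded at 1 × 10^5 in exponential growth and treated at 10, 20 and 40 μM. Viability was read by Alamar Blue fluorescence daily over 3 consecutive days.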
(In general: The colour change of resazurin is a common sign of viable cells or microbes.)

Assay [6] deals with T2, Bcr/Abl fusion protein (Homo sapiens). Description: Inhibition of BCR-ABL-mediated AKT phosphorylation in human K562 cells at 40 uM after 6 hrs by phospho-flow cytometry. The class given is cell-based. Summed up:
as §2
On the technique in general: A flow cytometer gives signals particle by particle.

Assay [7] has as its system K562. Description: Induction of apoptosis in human K562 cells assessed as pre-necrotic cells at 40 uM after 24 hrs using annexin-V FITC/PI double staining by flow cytometry (reference value: 0.36%). The assay is classed as functional.
Assay [8] concerns K562. In words: Induction of apoptosis in human K562 cells assessed as early apoptotic cells at 40 uM after 24 hrs using annexin-V FITC/PI double staining by flow cytometry (reference value: 1.26%). The class given is functional.
Assay [9] addresses T2, Bcr/Abl fusion protein (Homo sapiens). In words: Inhibition of BCR-ABL-mediated STAT5 phosphorylation in human K562 cells at 40 uM after 6 hrs by phospho-flow cytometry. The assay is classed as cell-based. The gist of the method: as §2
Assay [10] concerns MV4-11. Description: Cytotoxicity against human MV4-11 cells expressing STAT5 after 48 hrs by alamar blue fluorescent staining. The assay is classed as functional, cell-based. The conditions noted are these: MV4-11, 48 h. The gist of the method: as §4
Assay [11] has as its target T3, Signal transducer and activator of transcription 5B (Homo sapiens, UniProt P51692).
T3 sequence (P51692 whole entry): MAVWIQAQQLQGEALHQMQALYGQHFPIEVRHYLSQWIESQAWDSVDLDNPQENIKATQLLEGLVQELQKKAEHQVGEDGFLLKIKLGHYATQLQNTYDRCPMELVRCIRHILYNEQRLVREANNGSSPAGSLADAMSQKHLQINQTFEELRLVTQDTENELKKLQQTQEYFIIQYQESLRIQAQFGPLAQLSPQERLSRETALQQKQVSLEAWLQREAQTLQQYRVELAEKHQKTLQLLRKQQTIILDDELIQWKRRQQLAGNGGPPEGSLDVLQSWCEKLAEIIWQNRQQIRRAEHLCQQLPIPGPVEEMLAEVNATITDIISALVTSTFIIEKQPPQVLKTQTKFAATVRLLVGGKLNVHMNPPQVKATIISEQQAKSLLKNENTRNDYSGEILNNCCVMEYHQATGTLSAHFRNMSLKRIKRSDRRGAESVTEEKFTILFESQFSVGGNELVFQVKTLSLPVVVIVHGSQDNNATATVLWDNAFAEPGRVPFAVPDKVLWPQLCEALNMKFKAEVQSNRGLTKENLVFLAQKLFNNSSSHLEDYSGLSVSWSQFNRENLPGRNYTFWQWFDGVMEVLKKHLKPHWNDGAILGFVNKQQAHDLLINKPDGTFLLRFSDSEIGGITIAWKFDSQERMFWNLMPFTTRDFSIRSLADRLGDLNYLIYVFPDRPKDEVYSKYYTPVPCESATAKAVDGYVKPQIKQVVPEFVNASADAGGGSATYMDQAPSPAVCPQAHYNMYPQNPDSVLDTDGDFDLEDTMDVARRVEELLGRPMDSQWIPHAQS
In words: Displacement of 5-carboxyfluorescein-labeled GpYLVLDKW from the STAT5b-SH2 domain after 15 mins by fluorescent polarization assay. The gist of the method: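 Competitive FP binding assay in 50 mM NaCl, 10 mM Hepes pH 7.5, 1 mM EDTA, 2 mM DTT with 5% DMSO final. Protein final concentrations were STAT1 120 nM, STAT3 150 nM and STAT5 105 nM. Inhibitor was tested at 200 to 0.2 μM final against 10 nM fluorescent probe, incubated 15 min. Polarization vs concentration was fitted to a standard dose-response curve.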

Assay [12] addresses T1, Signal transducer and activator of transcription 5A (Homo sapiens). In words: Inhibition of STAT5-mediated cyclin D1 expression in human K562 cells at 40 uM after 6 hrs by RT-PCR analysis. The class given is cell-based. Summed up:
as §3

The test system of assay [13] is K562. Description: Induction of apoptosis in human K562 cells assessed as viable cells at 40 uM after 24 hrs using annexin-V FITC/PI double staining by flow cytometry (reference value: 92.8%). The class given is functional. The settings on record: K562, 24 h, read-out: Activity.

T2 sequence (P00519 whole entry, looked up, the tested form may be a part): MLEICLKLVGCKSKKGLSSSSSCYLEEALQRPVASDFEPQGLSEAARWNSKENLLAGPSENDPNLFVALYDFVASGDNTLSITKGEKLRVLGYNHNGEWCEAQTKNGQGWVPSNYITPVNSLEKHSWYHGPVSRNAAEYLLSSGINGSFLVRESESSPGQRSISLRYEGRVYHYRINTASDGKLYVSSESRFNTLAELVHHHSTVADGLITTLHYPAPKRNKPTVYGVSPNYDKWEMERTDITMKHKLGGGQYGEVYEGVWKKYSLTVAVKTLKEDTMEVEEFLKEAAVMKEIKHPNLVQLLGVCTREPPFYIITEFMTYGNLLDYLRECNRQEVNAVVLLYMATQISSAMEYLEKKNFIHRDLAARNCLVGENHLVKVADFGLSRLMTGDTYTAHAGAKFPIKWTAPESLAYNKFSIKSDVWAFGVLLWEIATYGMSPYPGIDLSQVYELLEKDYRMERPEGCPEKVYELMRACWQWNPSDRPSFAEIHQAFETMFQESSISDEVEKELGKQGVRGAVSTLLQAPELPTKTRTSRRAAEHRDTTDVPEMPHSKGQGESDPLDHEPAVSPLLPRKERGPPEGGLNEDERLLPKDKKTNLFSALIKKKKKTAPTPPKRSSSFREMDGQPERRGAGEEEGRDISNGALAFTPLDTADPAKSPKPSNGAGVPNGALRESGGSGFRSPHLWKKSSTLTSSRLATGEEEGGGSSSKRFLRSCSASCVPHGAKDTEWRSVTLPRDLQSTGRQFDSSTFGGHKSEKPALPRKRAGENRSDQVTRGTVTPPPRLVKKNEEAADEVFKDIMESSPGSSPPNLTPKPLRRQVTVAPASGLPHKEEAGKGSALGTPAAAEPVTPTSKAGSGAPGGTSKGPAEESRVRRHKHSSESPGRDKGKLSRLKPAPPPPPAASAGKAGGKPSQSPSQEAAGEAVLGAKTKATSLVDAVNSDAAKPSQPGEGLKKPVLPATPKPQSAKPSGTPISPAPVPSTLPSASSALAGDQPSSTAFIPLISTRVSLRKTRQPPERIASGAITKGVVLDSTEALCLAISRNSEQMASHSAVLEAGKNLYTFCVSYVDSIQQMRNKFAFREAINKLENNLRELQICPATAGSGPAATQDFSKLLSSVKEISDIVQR
T2 sequence (P11274 whole entry, looked up, the tested form may be a part): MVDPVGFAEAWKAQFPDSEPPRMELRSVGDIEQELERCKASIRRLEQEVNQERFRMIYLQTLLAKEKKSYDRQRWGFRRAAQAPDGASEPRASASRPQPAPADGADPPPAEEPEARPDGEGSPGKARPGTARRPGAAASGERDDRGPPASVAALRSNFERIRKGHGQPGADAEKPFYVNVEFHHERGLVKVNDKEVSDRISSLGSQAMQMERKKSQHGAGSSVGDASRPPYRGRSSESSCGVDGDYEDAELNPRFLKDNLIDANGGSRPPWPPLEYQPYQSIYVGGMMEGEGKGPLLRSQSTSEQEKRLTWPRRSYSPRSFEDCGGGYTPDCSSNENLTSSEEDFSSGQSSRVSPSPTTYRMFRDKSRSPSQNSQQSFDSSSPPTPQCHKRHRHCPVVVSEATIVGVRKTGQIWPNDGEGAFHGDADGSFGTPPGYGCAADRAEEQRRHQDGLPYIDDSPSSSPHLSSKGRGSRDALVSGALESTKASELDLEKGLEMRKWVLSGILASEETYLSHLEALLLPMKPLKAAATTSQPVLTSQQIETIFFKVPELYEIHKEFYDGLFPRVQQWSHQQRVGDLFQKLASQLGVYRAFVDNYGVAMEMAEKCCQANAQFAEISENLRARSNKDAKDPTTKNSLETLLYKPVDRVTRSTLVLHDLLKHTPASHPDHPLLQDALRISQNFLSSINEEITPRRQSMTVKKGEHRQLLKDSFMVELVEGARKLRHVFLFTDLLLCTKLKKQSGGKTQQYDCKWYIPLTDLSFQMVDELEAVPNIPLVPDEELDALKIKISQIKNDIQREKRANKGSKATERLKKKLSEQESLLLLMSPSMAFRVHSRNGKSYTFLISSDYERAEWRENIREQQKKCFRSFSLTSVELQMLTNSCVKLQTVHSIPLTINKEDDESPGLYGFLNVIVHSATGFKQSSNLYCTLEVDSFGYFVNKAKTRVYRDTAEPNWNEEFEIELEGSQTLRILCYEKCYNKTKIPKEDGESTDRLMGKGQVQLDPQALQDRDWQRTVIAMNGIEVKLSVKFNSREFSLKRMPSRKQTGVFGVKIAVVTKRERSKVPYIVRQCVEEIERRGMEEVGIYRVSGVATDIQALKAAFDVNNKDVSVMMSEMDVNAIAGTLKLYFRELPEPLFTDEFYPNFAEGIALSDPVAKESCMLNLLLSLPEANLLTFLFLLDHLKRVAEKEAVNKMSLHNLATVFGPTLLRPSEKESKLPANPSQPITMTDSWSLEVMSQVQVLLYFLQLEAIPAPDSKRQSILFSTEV

What is called IC50 is the midpoint of a concentration-inhibition curve. A low value points to greater potency. One may read the Ki as the equilibrium dissociation constant of an inhibitor or competing ligand from its target. A high value points to a looser hold on the target. In the case of `Cc1cc(C)c(S(=O)(=O)N(C)CC(=O)N(Cc2ccc(C3CCCCC3)cc2)c2ccc(C(=O)O)c(O)c2)c(C)c1`, the inhibition entry in assay [1], in [3], in [4], in [9] and in assay [12] was “Active” each time. The inhibition result in assay [2] and in [6] was “inactive” in each case. The IC50 was determined as 42 µM in assay [5] and 17 µM in [10]. In addition, the Activity in assay [7] was 0.41%; in assay [8] it was 5.57%. In [11], affinity was put at a Ki of 2.8 µM. For the same molecule, in assay [13], the viability at 40 µM is 12.5%.
